In ChEMBL document CHEMBL1124000, “N-acylphenylalanines and related compounds. A new class of oral hypoglycemic agents” (1988):
Where a SMILES comes first, the peptide text is derived from it.

Experiments:
[1] = system: Mus musculus; test: Hypoglycemic activity at the lowest dose that causing 20% blood glucose decrease (fasting mice, po); assay type: functional
Outline: (§1)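 Male ICR-CD1 mice, 5 weeks old, fasted 18 h, groups of five. Given orally as a suspension in 0.5% (carboxymethyl)cellulose-0.14 M NaCl, 1 mL/kg; vehicle-treated control group run in parallel. Doses 500, 250, 100, 50, 25 and 10 mg/kg. Blood drawn from carotid 1 h after dosing; glucose measured enzymatically by glucose-oxidase-peroxidase; Student's t test (p < 0.05).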

[2] = system: Mus musculus; test: Hypoglycemic activity was determined as decrease in blood glucose at a dose 250 mg/kg in fasting mice after peroral administration.; assay type: functional; details: route oral; outline: as §1

O=C(N[C@@H](Cc1ccccc1)C(=O)O)c1ccccc1
Dose [1]: 150 mg/kg

O=C(O)[C@H]1Cc2ccccc2CN1C(=O)c1ccccc1
Decrease [2]: <20%

O=C(O)/C(=C/c1ccccc1)NC(=O)c1ccccc1
Decrease [2]: <20%

O=C(N[C@@H](Cc1ccccc1)C(=O)O)C1CCCC1
Dose [1]: 50 mg/kg

O=C(O)[C@@H]1Cc2ccccc2CN1C(=O)c1ccccc1
Decrease [2]: <20%

O=C(N[C@@H](Cc1ccccc1)C(=O)O)c1ccncc1
Decrease [2]: <20%

O=C(N[C@H](Cc1ccccc1)C(=O)O)c1ccccc1
Decrease [2]: <20%

COc1ccc(C(=O)N[C@@H](Cc2ccccc2)C(=O)O)cc1
Dose [1]: 100 mg/kg

O=C(N[C@@H](Cc1ccccc1)C(=O)O)c1cc2ccccc2o1
Dose [1]: 100 mg/kg

O=C(N[C@@H](Cc1ccccc1)C(=O)O)C1CC=CCC1 (some centres not stated)
Dose [1]: 100 mg/kg

O=C(N[C@H](Cc1ccccc1)C(=O)O)C1CCCC1
Decrease [2]: <20%

O=C(O)[C@H](Cc1ccccc1)NC(=O)[C@@H]1CCCN1C(=O)c1ccccc1
Decrease [2]: <20%

Cc1cccc(C(=O)N[C@@H](Cc2ccccc2)C(=O)O)c1
Decrease [2]: <20%

O=C(N[C@@H](Cc1ccccc1)C(=O)O)c1ccc2ccccc2n1
Decrease [2]: <20%

O=C(N[C@@H](Cc1ccccc1)C(=O)O)c1ccc2ccccc2c1
Dose [1]: 250 mg/kg

O=C(O)[C@H](Cc1ccccc1)NCc1ccccc1
Decrease [2]: <20%

O=C(N[C@@H](Cc1ccccc1)C(=O)O)C1CCCCC1
Dose [1]: 100 mg/kg

O=C(O)[C@H](Cc1ccccc1)NC(=O)[C@H]1CCCN1C(=O)c1ccccc1
Decrease [2]: <20%

O=C(N[C@@H](Cc1ccccc1)C(=O)O)C1CCCCCC1
Decrease [2]: <20%

O=C(O)/C(=C\c1ccccc1)NC(=O)c1ccccc1
Decrease [2]: <20%

O=C(N[C@@H](Cc1ccccc1)C(=O)O)c1ccc2c(c1)OCO2
Dose [1]: 100 mg/kg

O=C(N[C@@H](Cc1ccccc1)C(=O)O)c1cnc2ccccc2c1
Decrease [2]: <20%

O=C(N[C@@H](Cc1ccccc1)C(=O)O)c1cccnc1
Decrease [2]: <20%

O=C(N[C@@H](Cc1ccccc1)C(=O)O)c1ccc2ncccc2c1
Decrease [2]: <20%

Cc1ccccc1C(=O)N[C@@H](Cc1ccccc1)C(=O)O
Decrease [2]: <20%

O=C(N[C@@H](Cc1ccccc1)C(=O)O)c1cccc2ccccc12
Decrease [2]: <20%

O=C(N[C@@H](Cc1ccccc1)C(=O)O)c1ccc2c(c1)CCC2
Dose [1]: 250 mg/kg

CCOc1ccc(C(=O)N[C@@H](Cc2ccccc2)C(=O)O)cc1
Dose [1]: 100 mg/kg

Cc1ccc(C(=O)N[C@@H](Cc2ccccc2)C(=O)O)cc1
Dose [1]: 100 mg/kg

O=C(NC(Cc1ccccc1)C(=O)O)c1ccccc1 (configuration not stated)
Dose [1]: 500 mg/kg

CC(=O)N1CCC[C@H]1C(=O)N[C@@H](Cc1ccccc1)C(=O)O (Ac-Pro-Phe-OH)
Decrease [2]: <20%

CCCCNC(=O)NS(=O)(=O)c1ccc(C)cc1 [TOLBUTAMIDE]
Dose [1]: 25 mg/kg
